Laboratory results: article PMC10401071 (Cancer Discovery, 2023)
Like-named read-outs stand apart in the source and are kept apart here.

Assay type: in vivo, human
Summary of the method: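 Adults with advanced solid tumours (ECOG 0–1; TP53 wild-type or unknown) received oral test compound on day 1 of 21-day cycles or days 1 and 8 of 28-day cycles, until progression or unacceptable toxicity. Antiemetic prophylaxis followed guidelines. AE incidence and severity were graded per NCI CTCAE v5.0 and summarised descriptively.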

## Cc1c(C(=O)O)ccc2c3n(nc12)[C@@H]1[C@H](C3)N(CC2CC2)[C@@]2(C(=O)Nc3cc(Cl)ccc32)[C@H]1c1cccc(Cl)c1F [brigimadlin]
D1D8q4w (n = 25)
  TRAE Dysgeusia, Grade ≥3: 0 n (%)
  TRAE Fatigue, All grades: 10 (40.0) n (%)
  TRAE Fatigue, Grade ≥3: 0 n (%)
  TRAE Gastroesophageal reflux disease, All grades: 3 (12.0) n (%)
  TRAE Gastroesophageal reflux disease, Grade ≥3: 0 n (%)
  TRAE Increased alanine aminotransferase, All grades: 0 n (%)
  TRAE Increased alanine aminotransferase, Grade ≥3: 0 n (%)
  TRAE Increased aspartate aminotransferase, All grades: 1 (4.0) n (%)
  TRAE Increased aspartate aminotransferase, Grade ≥3: 0 n (%)
  TRAE Nausea, All grades: 19 (76.0) n (%)
  TRAE Nausea, Grade ≥3: 0 n (%)
  TRAE Neutropenia, All grades: 6 (24.0) n (%)
  TRAE Neutropenia, Grade ≥3: 5 (20.0) n (%)
  TRAE Thrombocytopenia, Grade ≥3: 5 (20.0) n (%)
  TRAE Vomiting, All grades: 15 (60.0) n (%)
  TRAE Vomiting, Grade ≥3: 1 (4.0) n (%)
D1q3w
  patients with nausea leading to dose reduction: three
  patients with thrombocytopenia leading to dose reduction: four
  serious AE neutropenia: three
  serious AE thrombocytopenia: three
D1q3w (n = 29)
  Any AE: 29 (100.0) n (%)
  Any AE (any cause) leading to study drug discontinuation: 2 (6.9) n (%)
  Any AE (any cause) leading to study drug dose reduction: 11 (37.9) n (%)
  Any TRAE: 27 (93.1) n (%)
  Any grade ≥3 AE: 21 (72.4) n (%)
  Any grade ≥3 TRAE: 17 (58.6) n (%)
  Serious AEs (any cause): 9 (31.0) n (%)
  TRAE Alopecia, All grades: 6 (20.7) n (%)
  TRAE Alopecia, Grade ≥3: 0 n (%)
  TRAE Anemia, All grades: 12 (41.4) n (%)
  TRAE Anemia, Grade ≥3: 3 (10.3) n (%)
  TRAE Decreased appetite, All grades: 10 (34.5) n (%)
  TRAE Decreased appetite, Grade ≥3: 0 n (%)
  TRAE Decreased lymphocyte count, All grades: 5 (17.2) n (%)
  TRAE Decreased lymphocyte count, Grade ≥3: 3 (10.3) n (%)
  TRAE Decreased weight, All grades: 3 (10.3) n (%)
  TRAE Decreased weight, Grade ≥3: 0 n (%)
  TRAE Decreased white blood cell count, All grades: 9 (31.0) n (%)
  TRAE Decreased white blood cell count, Grade ≥3: 5 (17.2) n (%)
  TRAE Diarrhea, All grades: 8 (27.6) n (%)
  TRAE Diarrhea, Grade ≥3: 0 n (%)
  TRAE Dysgeusia, All grades: 5 (17.2) n (%)
  TRAE Dysgeusia, Grade ≥3: 0 n (%)
  TRAE Fatigue, All grades: 15 (51.7) n (%)
  TRAE Fatigue, Grade ≥3: 1 (3.4) n (%)
  TRAE Gastroesophageal reflux disease, All grades: 2 (6.9) n (%)
  TRAE Gastroesophageal reflux disease, Grade ≥3: 0 n (%)
  TRAE Increased alanine aminotransferase, All grades: 3 (10.3) n (%)
  TRAE Increased alanine aminotransferase, Grade ≥3: 0 n (%)
  TRAE Increased aspartate aminotransferase, All grades: 4 (13.8) n (%)
  TRAE Increased aspartate aminotransferase, Grade ≥3: 0 n (%)
  TRAE Nausea, All grades: 21 (72.4) n (%)
  TRAE Nausea, Grade ≥3: 4 (13.8) n (%)
  TRAE Neutropenia, Grade ≥3: 8 (27.6) n (%)
  TRAE Thrombocytopenia, All grades: 15 (51.7) n (%)
  TRAE Thrombocytopenia, Grade ≥3: 9 (31.0) n (%)
  TRAE Vomiting, All grades: 13 (44.8) n (%)
  TRAE Vomiting, Grade ≥3: 0 n (%)
All 54 patients
  TRAE neutropenia grade 3: 9.3%
  TRAE neutropenia grade 4: 14.8%
  TRAE thrombocytopenia grade 3: 13.0%
  TRAE thrombocytopenia grade 4: 13.0%
  grade ≥3 TRAE neutropenia: 24.1%
  grade ≥3 TRAE thrombocytopenia: 25.9%
  patients with a grade ≥3 AE: 61.1%
  patients with a serious AE: 33.3%
  patients with grade ≥3 TRAEs: 46.3%
  patients with investigator-reported TRAEs: 92.6%
All 54 patients, all grades
  TRAE nausea: 74.1%
  TRAE vomiting: 51.9%
Both treatment arms
  treatment discontinuation due to a hematologic TRAE: no patient discontinued treatment with brigimadlin due to a hematologic TRAE
